Data: ChEMBL document CHEMBL1142136, “Contribution of target gene mutations and efflux to decreased susceptibility of Salmonella enterica serovar typhimurium to fluoroquinolones and other antimicrobials” (2007)
≈ marks a conversion by molar mass, not a printed value.

Tests used:
Format in all cases: functional, Salmonella enterica subsp. enterica serovar Typhimurium
[1] = system: Salmonella typhimurium; assay: Antimicrobial activity against Salmonella enterica serovar Typhimurium CS3 with GyrA S83F, D87N, ParC S80I mutation
Outline: (§1)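 MICs measured by broth microdilution on the Sensititre automated system and interpreted by CLSI broth microdilution standards. Ciprofloxacin was also tested by agar dilution, widening the range to 0.0075–128 μg/ml. Quality control strains were E. coli ATCC 25922 and 35218, E. faecalis ATCC 29212, S. aureus ATCC 29213 and P. aeruginosa ATCC 27853.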

[2] = system: Salmonella typhimurium; assay: Antimicrobial activity against Salmonella enterica serovar Typhimurium CHS14 gyrA+ with GyrA D87G mutation; outline: as §1
[3] = system: Salmonella typhimurium; assay: Antimicrobial activity against Salmonella enterica serovar Typhimurium S21-2 with GyrA S83F, ParC S80I mutation; outline: as §1
[4] = system: Salmonella typhimurium; assay: Antimicrobial activity against Salmonella enterica serovar Typhimurium CHS14 acrAB::Kan with GyrA D87G mutation; outline: as §1
[5] = system: Salmonella typhimurium; assay: Antimicrobial activity against Salmonella enterica serovar Typhimurium CHS38 with GyrA D87G mutation; outline: as §1
[6] = system: Salmonella typhimurium; assay: Antimicrobial activity against Salmonella enterica serovar Typhimurium CS3 acrAB::Kan with GyrA S83F, D87N, ParC S80I mutation; outline: as §1
[7] = system: Salmonella typhimurium; assay: Antimicrobial activity against Salmonella enterica serovar Typhimurium S21-3 tolC::Kan with GyrA S83F, ParC S80I mutation; outline: as §1
[8] = system: Salmonella typhimurium; assay: Antimicrobial activity against Salmonella enterica serovar Typhimurium CHS14 with GyrA D87G mutation; outline: as §1
[9] = system: Salmonella typhimurium; assay: Antimicrobial activity against Salmonella enterica serovar Typhimurium S21-1 gyrA+; outline: as §1
[10] = system: Salmonella typhimurium; assay: Antimicrobial activity against Salmonella enterica serovar Typhimurium S21-2 tolC::Kan with GyrA S83F, ParC S80I mutation; outline: as §1
[11] = system: Salmonella typhimurium; assay: Antimicrobial activity against Salmonella enterica serovar Typhimurium S21 gyrA+; outline: as §1
[12] = system: Salmonella typhimurium; assay: Antimicrobial activity against Salmonella enterica serovar Typhimurium CHS38 tolC::Kan with GyrA D87G mutation; outline: as §1
[13] = system: Salmonella typhimurium; assay: Antimicrobial activity against Salmonella enterica serovar Typhimurium S21-1 tolC::Kan with GyrA S83F mutation; outline: as §1
[14] = system: Salmonella typhimurium; assay: Antimicrobial activity against Salmonella enterica serovar Typhimurium CS9 acrAB::Kan with GyrA S83F, D87N, ParC S80I mutation; outline: as §1
[15] = system: Salmonella typhimurium; assay: Antimicrobial activity against Salmonella enterica serovar Typhimurium CHS18 tolC::Kan with GyrA S38F mutation; outline: as §1
[16] = system: Salmonella typhimurium; assay: Antimicrobial activity against Salmonella enterica serovar Typhimurium S21-3 with GyrA S83F, ParC S80I mutation; outline: as §1
[17] = system: Salmonella typhimurium; assay: Antimicrobial activity against Salmonella enterica serovar Typhimurium S21-4 with GyrA S83F, ParC S80I mutation; outline: as §1
[18] = system: Salmonella typhimurium; assay: Antimicrobial activity against Salmonella enterica serovar Typhimurium S21-4 acrAB::Kan with GyrA S83F, ParC S80I mutation; outline: as §1
[19] = system: Salmonella typhimurium; assay: Antimicrobial activity against Salmonella enterica serovar Typhimurium CS1 acrAB::Kan with GyrA S83F, D87N, ParC S80I mutation; outline: as §1
[20] = system: Salmonella typhimurium; assay: Antimicrobial activity against Salmonella enterica serovar Typhimurium S21-4 gyrA+ with ParC S80I mutation; outline: as §1
[21] = system: Salmonella typhimurium; assay: Antimicrobial activity against Salmonella enterica serovar Typhimurium CS9 with GyrA S83F, D87N, ParC S80I mutation; outline: as §1
[22] = system: Salmonella typhimurium; assay: Antimicrobial activity against Salmonella enterica serovar Typhimurium CHS18 with GyrA S38F mutation; outline: as §1
[23] = system: Salmonella typhimurium; assay: Antimicrobial activity against Salmonella enterica serovar Typhimurium S21-2 acrAB::Kan with GyrA S83F, ParC S80I mutation; outline: as §1
[24] = system: Salmonella typhimurium; assay: Antimicrobial activity against Salmonella enterica serovar Typhimurium S21-3 gyrA+ with ParC S80I mutation; outline: as §1
[25] = system: Salmonella typhimurium; assay: Antimicrobial activity against Salmonella enterica serovar Typhimurium S21-3 acrAB::Kan with GyrA S83F, ParC S80I mutation; outline: as §1
[26] = system: Salmonella typhimurium; assay: Antimicrobial activity against Salmonella enterica serovar Typhimurium GyrA S21-1 acrAB::Kan with GyrA S83F mutation; outline: as §1
[27] = system: Salmonella typhimurium; assay: Antimicrobial activity against Salmonella enterica serovar Typhimurium S21-1 GyrA S83F mutant; outline: as §1
[28] = system: Salmonella typhimurium; assay: Antimicrobial activity against Salmonella enterica serovar Typhimurium CS3 tolC::Kan with GyrA S83F, D87N, parC S80I mutation; outline: as §1
[29] = system: Salmonella typhimurium; assay: Antimicrobial activity against Salmonella enterica serovar Typhimurium S21 acrAB::Kan
Outline: (§2)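 MICs by automated broth microdilution panels, interpreted to CLSI broth microdilution standards. Ciprofloxacin additionally tested by agar dilution across 0.0075 to 128 μg/ml. Quality control strains: E. coli ATCC 25922 and 35218, Enterococcus faecalis ATCC 29212, S. aureus ATCC 29213, P. aeruginosa ATCC 27853. Test strains are kanamycin-marked deletion mutants of ground-beef isolate S21.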

[30] = system: Salmonella typhimurium; assay: Antimicrobial activity against Salmonella enterica serovar Typhimurium CHS14 tolC::Kan with GyrA D87G mutant; outline: as §1
[31] = system: Salmonella typhimurium; assay: Antimicrobial activity against Salmonella enterica serovar Typhimurium CS1 tolC::Kan with GyrA S83F, D87N, ParC S80I mutation; outline: as §1
[32] = system: Salmonella typhimurium; assay: Antimicrobial activity against Salmonella enterica serovar Typhimurium CS1 with GyrA S83F, D87N, ParC S80I mutation; outline: as §1
[33] = system: Salmonella typhimurium; assay: Antimicrobial activity against Salmonella enterica serovar Typhimurium S21; outline: as §1
[34] = system: Salmonella typhimurium; assay: Antimicrobial activity against Salmonella enterica serovar Typhimurium S21-4 tolC::Kan with GyrA S83F, ParC S80I mutation; outline: as §1
[35] = system: Salmonella typhimurium; assay: Antimicrobial activity against Salmonella enterica serovar Typhimurium CS9 tolC::Kan with GyrA S83F, D87N, ParC S80I mutation; outline: as §1
[36] = system: Salmonella typhimurium; assay: Antimicrobial activity against Salmonella enterica serovar Typhimurium S21 tolC::Kan; outline: as §2
[37] = system: Salmonella typhimurium; assay: Antimicrobial activity against Salmonella enterica serovar Typhimurium CHS18 acrAB::Kan with GyrA S38F mutation; outline: as §1
[38] = system: Salmonella typhimurium; assay: Antimicrobial activity against Salmonella enterica serovar Typhimurium CHS38 gyrA+ with GyrA D87G mutation; outline: as §1
[39] = system: Salmonella typhimurium; assay: Antimicrobial activity against Salmonella enterica serovar Typhimurium CS9 gyrA+ with GyrA S83F, D87N, ParC S80I mutation; outline: as §1
[40] = system: Salmonella typhimurium; assay: Antimicrobial activity against Salmonella enterica serovar Typhimurium CS1 gyrA+ with GyrA S83F, D87N, ParC S80I mutation; outline: as §1
[41] = system: Salmonella typhimurium; assay: Antimicrobial activity against Salmonella enterica serovar Typhimurium CHS38 acrAB::Kan with GyrA D87G mutation; outline: as §1
[42] = system: Salmonella typhimurium; assay: Antimicrobial activity against Salmonella enterica serovar Typhimurium CS3 gyrA+ with GyrA S83F, D87N, ParC S80I mutation; outline: as §1
[43] = system: Salmonella typhimurium; assay: Antimicrobial activity against Salmonella enterica serovar Typhimurium S21-2 gyrA+ with ParC S80I mutation; outline: as §1
[44] = system: Salmonella typhimurium; assay: Antimicrobial activity against Salmonella enterica serovar Typhimurium CHS18 gyrA+ with GyrA S38F mutation; outline: as §1

Q: What does the source list for `O=C(O)c1cn(-c2ccc(F)cc2)c2cc(N3CCNCC3)c(F)cc2c1=O` [SARAFLOXACIN]?
A: MIC [1]: 16 µg/mL (≈ 41.5 µM); MIC [2]: 0.03 µg/mL (≈ 0.0778 µM); MIC [3]: 8 µg/mL (≈ 20.8 µM); MIC [4]: < 0.015 µg/mL; MIC [5]: 0.12 µg/mL (≈ 0.311 µM); MIC [6]: 4 µg/mL (≈ 10.4 µM); MIC [7]: 0.5 µg/mL (≈ 1.3 µM); MIC [8]: 0.25 µg/mL (≈ 0.649 µM); MIC [9]: 0.03 µg/mL (≈ 0.0778 µM); MIC [10]: 0.5 µg/mL (≈ 1.3 µM); MIC [11]: 0.03 µg/mL (≈ 0.0778 µM); MIC [12]: < 0.015 µg/mL; MIC [13]: 0.12 µg/mL (≈ 0.311 µM); MIC [14]: 4 µg/mL (≈ 10.4 µM); MIC [15]: 0.03 µg/mL (≈ 0.0778 µM); MIC [16]: > 16 µg/mL; MIC [17]: > 16 µg/mL; MIC [18]: 0.5 µg/mL (≈ 1.3 µM); MIC [19]: 4 µg/mL (≈ 10.4 µM); MIC [20]: 2 µg/mL (≈ 5.19 µM); MIC [21]: > 16 µg/mL; MIC [22]: 0.25 µg/mL (≈ 0.649 µM); MIC [23]: 0.5 µg/mL (≈ 1.3 µM); MIC [24]: 1 µg/mL (≈ 2.59 µM); MIC [25]: 0.5 µg/mL (≈ 1.3 µM); MIC [26]: 0.12 µg/mL (≈ 0.311 µM); MIC [27]: 1 µg/mL (≈ 2.59 µM); MIC [28]: 4 µg/mL (≈ 10.4 µM); MIC [29]: < 0.015 µg/mL; MIC [30]: < 0.015 µg/mL; MIC [31]: 4 µg/mL (≈ 10.4 µM); MIC [32]: 16 µg/mL (≈ 41.5 µM); MIC [33]: 0.03 µg/mL (≈ 0.0778 µM); MIC [34]: 0.5 µg/mL (≈ 1.3 µM); MIC [35]: 4 µg/mL (≈ 10.4 µM); MIC [36]: < 0.015 µg/mL; MIC [37]: 0.03 µg/mL (≈ 0.0778 µM); MIC [38]: < 0.015 µg/mL; MIC [39]: 0.03 µg/mL (≈ 0.0778 µM); MIC [40]: 0.06 µg/mL (≈ 0.156 µM); MIC [41]: 0.03 µg/mL (≈ 0.0778 µM); MIC [42]: 0.06 µg/mL (≈ 0.156 µM); MIC [43]: 0.25 µg/mL (≈ 0.649 µM); MIC [44]: 0.06 µg/mL (≈ 0.156 µM)

Q: Which results are given for `CN1C[C@@H]2C[C@H]1CN2c1cc2c(cc1F)c(=O)c(C(=O)O)cn2C1CC1` [DANOFLOXACIN]?
A: MIC [1]: > 16 µg/mL; MIC [2]: 0.03 µg/mL (≈ 0.0839 µM); MIC [3]: 4 µg/mL (≈ 11.2 µM); MIC [4]: 0.03 µg/mL (≈ 0.0839 µM); MIC [5]: 0.25 µg/mL (≈ 0.7 µM); MIC [6]: 4 µg/mL (≈ 11.2 µM); MIC [7]: 0.25 µg/mL (≈ 0.7 µM); MIC [8]: 0.25 µg/mL (≈ 0.7 µM); MIC [9]: 0.03 µg/mL (≈ 0.0839 µM); MIC [10]: 0.12 µg/mL (≈ 0.336 µM); MIC [11]: 0.03 µg/mL (≈ 0.0839 µM); MIC [12]: < 0.015 µg/mL; MIC [13]: 0.06 µg/mL (≈ 0.168 µM); MIC [14]: 4 µg/mL (≈ 11.2 µM); MIC [15]: 0.06 µg/mL (≈ 0.168 µM); MIC [16]: > 16 µg/mL; MIC [17]: > 16 µg/mL; MIC [18]: 0.25 µg/mL (≈ 0.7 µM); MIC [19]: 4 µg/mL (≈ 11.2 µM); MIC [20]: 4 µg/mL (≈ 11.2 µM); MIC [21]: > 16 µg/mL; MIC [22]: 0.5 µg/mL (≈ 1.4 µM); MIC [23]: 0.12 µg/mL (≈ 0.336 µM); MIC [24]: 2 µg/mL (≈ 5.6 µM); MIC [25]: 0.25 µg/mL (≈ 0.7 µM); MIC [26]: 0.06 µg/mL (≈ 0.168 µM); MIC [27]: 0.5 µg/mL (≈ 1.4 µM); MIC [28]: 4 µg/mL (≈ 11.2 µM); MIC [29]: < 0.015 µg/mL; MIC [30]: 0.03 µg/mL (≈ 0.0839 µM); MIC [31]: 4 µg/mL (≈ 11.2 µM); MIC [32]: > 16 µg/mL; MIC [33]: 0.03 µg/mL (≈ 0.0839 µM); MIC [34]: 0.25 µg/mL (≈ 0.7 µM); MIC [35]: 4 µg/mL (≈ 11.2 µM); MIC [36]: < 0.015 µg/mL; MIC [37]: 0.03 µg/mL (≈ 0.0839 µM); MIC [38]: < 0.015 µg/mL; MIC [39]: 0.06 µg/mL (≈ 0.168 µM); MIC [40]: 0.06 µg/mL (≈ 0.168 µM); MIC [41]: 0.03 µg/mL (≈ 0.0839 µM); MIC [42]: 0.06 µg/mL (≈ 0.168 µM); MIC [43]: 1 µg/mL (≈ 2.8 µM); MIC [44]: 0.06 µg/mL (≈ 0.168 µM)
